Measured values as given in ChEMBL document CHEMBL1121496, “Metabolism of 6-substituted benzo[a]pyrene derivatives: O-dealkylation and regiospecificity in aromatic hydroxylation” (J Med Chem, 1980).

Legend:
Format in all cases: functional
Rattus norvegicus [1] = species on record: Rattus norvegicus; test: Rate of O-Dealkylation by liver microsomes in rats induced with 3-MC; Rates are expressed as pmol of product per 30 min per mg of protein
In short: (§1)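 Male Wistar MRC rats (7–8 weeks old) received 3-MC 40 mg/kg ip in olive oil twice daily for 3 days and were fasted for the final 24 h. Liver microsomes were incubated at 0.5 mg protein/mL with substrate (BP in acetone, others in Me₂SO) for 30 min. Phenolic metabolites were read by fluorescence in base against synthetic phenol standards. Each rat was run in duplicate against a heat- or acetone-inactivated blank, and results are reported as mean ± SE.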

Rattus norvegicus [2] = species on record: Rattus norvegicus; test: Rate of hydroxylation by liver microsomes in rats induced with PB; Rates are expressed as pmol of product per 30 min per mg of protein
In short: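 Liver microsomes (two livers pooled) from 7- or 8-week-old male Wistar MRC rats given phenobarbital 40 mg/kg ip in saline twice daily for 3 days, fasted final 24 h. Incubation at 0.5 mg protein/mL, with BP (80 nmol) in acetone or other substrates in Me2SO. Phenolic metabolites were read by fluorescence in base, quantitated against synthetic 3- or 1-phenol standards, in duplicate versus heat-inactivated blank; mean ± SE across rats.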

Rattus norvegicus [3] = species on record: Rattus norvegicus; test: Rate of hydroxylation by lung microsomes in rats induced with PB; Rates are expressed as pmol of product per 30 min per mg of protein
In short: (§2)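 Rats were pretreated with phenobarbital, 40 mg/kg ip in saline, twice daily for 3 days, and fasted the last 24 h. Lung microsomes were incubated at 1.0 mg protein/mL with substrate in acetone (BP) or Me₂SO. Product formed over 30 min was measured as fluorescence of phenolic metabolites in basic solution against synthetic phenol standards. Determinations were made in duplicate versus a heat-inactivated blank, and results are reported as mean ± SE.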

Rattus norvegicus [4] = species on record: Rattus norvegicus; test: Rate of hydroxylation by lung microsomes in rats induced with 3-MC; Rates are expressed as pmol of product per 30 min per mg of protein
In short: (§3)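 For lung microsomes from 3-MC-induced rats, the dose was 40 mg/kg ip in olive oil, given twice daily for 3 days, followed by a 24 h fast. Incubation used 1.0 mg microsomal protein/mL, with BP added in acetone and derivatives in Me₂SO. Base-extractable phenols were measured by fluorescence and quantitated with synthetic hydroxy-BP standards. Duplicates were corrected against inactivated-microsome blanks, and results are given as mean ± SE across individual rats.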

Rattus norvegicus [5] = species on record: Rattus norvegicus; test: Rate of hydroxylation by liver microsomes in rats induced with 3-MC; Rates are expressed as pmol of product per 30 min per mg of protein; in short: as §1
Rattus norvegicus [6] = species on record: Rattus norvegicus; test: Rate of O-Dealkylation by liver microsomes in rats induced with PB; Rates are expressed as pmol of product per 30 min per mg of protein
In short: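 Phenobarbital-induced rats: male Wistar MRC, 7–8 weeks, 40 mg/kg ip in saline twice daily for 3 days, fasted 24 h. Liver microsomes were used at 0.5 mg protein/mL. BP ethers were added in Me2SO, and phenolic products were measured by fluorescence of basic solutions against phenol standards. p-Nitroanisole O-demethylase was assayed by a modified Netter–Seidel method. Runs were in duplicate versus heat-inactivated blank; mean ± SE across rats.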

Rattus norvegicus [7] = species on record: Rattus norvegicus; test: Rate of O-Dealkylation by lung microsomes in rats induced with PB; Rates are expressed as pmol of product per 30 min per mg of protein; in short: as §2
Rattus norvegicus [8] = species on record: Rattus norvegicus; test: Rate of O-Dealkylation by lung microsomes in rats induced with 3-MC; Rates are expressed as pmol of product per 30 min per mg of protein; in short: as §3
Rattus norvegicus [9] = species on record: Rattus norvegicus; test: Rate of 3-hydroxylation by lung microsomes in rats induced with PB; Rates are expressed as pmol of product per 30 min per mg of protein
In short: (§4)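 Microsomes from lungs (two rats pooled) of 7- or 8-week-old male Wistar MRC rats dosed ip twice daily for 3 days with 3-MC 40 mg/kg in olive oil or phenobarbital 40 mg/kg in saline, then fasted 24 h. Incubation at 1.0 mg protein/mL. BP was added in acetone, other substrates in Me2SO. Base-extracted phenols were read by fluorescence against synthetic phenol standards, in duplicate versus heat-inactivated blank; mean ± SE across rats.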

Rattus norvegicus [10] = species on record: Rattus norvegicus; test: Rate of 3-hydroxylation by lung microsomes in rats induced with 3-MC; Rates are expressed as pmol of product per 30 min per mg of protein; in short: as §4

Work on `CCCOc1ccc2ccc3c(OCCC)c4ccccc4c4ccc1c2c34` yielded a Rate (pmol/30 min/mg protein) (Rattus norvegicus [1]) of 818.

`COc1c2ccccc2c2ccc3cccc4ccc1c2c43` showed a Rate (pmol/30 min/mg protein) (Rattus norvegicus [2]) of 1980, a Rate (pmol/30 min/mg protein) (Rattus norvegicus [3]) of 69 and a Rate (pmol/30 min/mg protein) (Rattus norvegicus [4]) of 576. It also gave a Rate (pmol/30 min/mg protein) (Rattus norvegicus [5]) of 9010.

With `COc1ccc([N+](=O)[O-])cc1` the Rate (pmol/30 min/mg protein) (Rattus norvegicus [1]) was 229000 and the Rate (pmol/30 min/mg protein) (Rattus norvegicus [6]) was 103000.

Work on `COc1ccc2ccc3c(OC)c4ccccc4c4ccc1c2c34` yielded a Rate (pmol/30 min/mg protein) (Rattus norvegicus [5]) of 5700.

`CCOc1ccc2ccc3c(OCC)c4ccccc4c4ccc1c2c34` gave a Rate (pmol/30 min/mg protein) (Rattus norvegicus [1]) of 3360, a Rate (pmol/30 min/mg protein) (Rattus norvegicus [6]) of 2850 and a Rate (pmol/30 min/mg protein) (Rattus norvegicus [7]) of 48. It also gave a Rate (pmol/30 min/mg protein) (Rattus norvegicus [8]) of 156.

Work on `c1ccc2c(c1)cc1ccc3cccc4ccc2c1c34` yielded a Rate (pmol/30 min/mg protein) (Rattus norvegicus [2]) of 1160, a Rate (Rattus norvegicus [9]) of 49 pM and a Rate (Rattus norvegicus [10]) of 618 pM. The Rate (pmol/30 min/mg protein) (Rattus norvegicus [5]) was 5810.

`COc1ccc2ccc3c4ccccc4c(OC)c4ccc1c2c43` showed a Rate (pmol/30 min/mg protein) (Rattus norvegicus [1]) of 1250.

In the case of `COCc1c2ccccc2c2ccc3cccc4ccc1c2c43`, the Rate (pmol/30 min/mg protein) (Rattus norvegicus [4]) is reported as 654 and the Rate (pmol/30 min/mg protein) (Rattus norvegicus [5]) is reported as 7040.

Work on `OCc1c2ccccc2c2ccc3cccc4ccc1c2c43` yielded a Rate (pmol/30 min/mg protein) (Rattus norvegicus [4]) of 182 and a Rate (pmol/30 min/mg protein) (Rattus norvegicus [5]) of 1510.
